C8 TRAIL sens: viability loss with TRAIL in NB7+C8 cells, primary screen, TRAIL sensitizer project, cell-based, ATPlite luminescence; inhibition (viability loss, TRAIL sensitization), % at 10 µM; 360,000 tested, 1% active;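 active means compounds causing at least 50% loss of cell viability in the single-dose screen, relative to plate controls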
APP 5'UTR act: activators of APP 5'UTR luciferase reporter, primary screen, SH-SY5Y cells. SH-SY5Y APP 5'UTR luciferase reporter, luminescence; zero percent = DMSO vehicle wells. activation, % at 2 µM. 190,000 tested, 1% active. AID 1276, 2008;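 active means activation above a set limit, based on mean plus 3 SD of controls, cut at about 140% in these data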
NF-kB neuron act: activators of NF-kB expression in neurons, primary screen, cell-based, HTS; 190,000 tested, 1.6% active; AID 1239, 2008; fold change at 12.5 µM; human neuronal cells, NF-kB reporter expression; hits give high values; in the data active means fold change above about 3.3
FLuc stim CS: FLuc activators, initial screening, artefact control for FLuc-dependent activation tests, biochemical, ATPlite luminescence; 200,000 tested, under 10 active; ATPlite luciferase biochemical, 10 min; 0 = ATP-free wells, 1 = DMSO control; AID 1027, 2008; Luciferin 4-monooxygenase (Photinus pyralis), P08659; activation factor at 10 µM;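 active means luciferase activation factor, scaled between plate controls, of at least 2 with compound at 10 µM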
Target sequence (P08659 whole entry, looked up): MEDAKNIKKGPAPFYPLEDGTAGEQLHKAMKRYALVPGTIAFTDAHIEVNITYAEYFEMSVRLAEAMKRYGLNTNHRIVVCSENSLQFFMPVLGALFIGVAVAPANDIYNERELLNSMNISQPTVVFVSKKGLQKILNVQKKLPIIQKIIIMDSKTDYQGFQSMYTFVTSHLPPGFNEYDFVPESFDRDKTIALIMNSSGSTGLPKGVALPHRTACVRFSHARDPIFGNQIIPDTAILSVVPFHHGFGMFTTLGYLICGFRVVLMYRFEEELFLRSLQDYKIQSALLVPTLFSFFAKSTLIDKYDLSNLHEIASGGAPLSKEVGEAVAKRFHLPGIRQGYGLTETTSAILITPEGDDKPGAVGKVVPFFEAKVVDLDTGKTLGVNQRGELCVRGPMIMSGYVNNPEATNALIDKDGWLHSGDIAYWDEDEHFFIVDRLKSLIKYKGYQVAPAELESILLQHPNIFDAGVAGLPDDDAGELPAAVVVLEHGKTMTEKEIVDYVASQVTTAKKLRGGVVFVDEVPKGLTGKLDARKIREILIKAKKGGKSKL
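Assay system – cell-free luciferase reagent · Medium – PBS-based ATP solution · Dosing – test compounds dosed from 2 mM stocks in 100% DMSO · Timing – 10 min, room temperature · Technique – light output (luminescence) · Measure – luminescence gain marking luciferase activators · Controls – No-ATP low control, compound-free enzyme-plus-ATP high control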
PPC-1+TRAIL kill: compounds killing PPC-1 cancer cells with TRAIL present, primary screen, TRAIL potentiator project, ATPLite luminescence, uHTS | PPC-1 cells + TRAIL, ATPLite viability luminescence | cell killing (% activity), % at 4 µM or 5 µM | 220,000 tested, 0.41% active;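 active means cell killing above 50% in the first pass at 4 µM, then a duplicate retest at 5 µM averaging 50% or more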;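 further: plate controls were cells with TRAIL plus DMSO for no effect and medium-only wells lacking cells for full effect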
FLuc inhib CS: firefly luciferase enzyme inhibitors, primary screen, artefact control for luciferase-based inhibitor screens, biochemical, luminescence, ATPLite. 10 min. inhibition, % at 10 µM. AID 1006, 2008. 200,000 tested, 1.5% active. Luciferin 4-monooxygenase (Photinus pyralis), P08659;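 active means inhibition above about 50% when tested at 10 µM, limit read from the data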
PPC1 cytotox: cytotoxicity in PPC-1 cells, confirmation, cytotoxicity control for TRAIL apoptosis potentiator project, cell-based, ATP content luminescence | shares compounds with PPC-1+TRAIL kill | PPC-1 viability, ATPlite luminescence, overnight | cytotoxicity, % at 5 µM | 1,200 tested, 50% active;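 active means reconfirmed compounds whose average cytotoxicity reaches 50% or more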;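 further: 0% = DMSO-treated cells and 100% = wells holding medium but no cells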
Starred values were filed as active, the others as inactive; . = not tested or not shown. Hits are enriched below; roughly 2.2% of the tested compounds scored in any of these assays.

SMILES	C8 TRAIL sens	APP 5'UTR act	NF-kB neuron act	FLuc stim CS	PPC-1+TRAIL kill	FLuc inhib CS	PPC1 cytotox
CCc1nc2ccc(C(=O)NCc3ccc(OC)cc3)cn2c1N(C)C(=O)Cc1ccccc1	7	.	.	.	.	.	.
Oc1ccc(-n2cnnn2)cc1	-13	-12	0.89	1	17	0	18
Fc1ccc(CSc2nc3ccccc3[nH]2)cc1	45	79	4.8*	0.5	33	49	28
N/C(=N/OC(=O)c1ccccc1Cl)c1nonc1N	6	19	4.9*	0.5	9	52*	.
CCN1C(=O)C2(C(C#N)=C(N)Oc3cc(C)oc(=O)c32)c2ccccc21 (stereo not given)	5	1	0.94	1	-10	0	2
N=c1cc(C2(O)CCCCC2)n2c(nc3ccccc32)s1	84*	185*	4.1*	0.1	75*	94*	78*
CC(=O)Nc1ccc(C(=O)N/N=C/c2cccnc2)cc1	5	-4	0.94	1.1	22	-10	.
COc1ccc(-c2cn3cc(C)ccc3n2)cc1F	73*	147*	2.4	0.1	74*	93*	74*
N/C(=N\OCc1ccc([N+](=O)[O-])cc1)c1ccccn1	.	34	1.6	0	86*	96*	85*
Cc1ccc(S(=O)(=O)N2[C@@H](CO)CO[C@H]2CC(=O)c2ccc(F)cc2)cc1	-5	.	.	.	.	.	.
CC(C)OC(=O)N(C)C[C@@H]1OCc2ccccc2-c2c(n(C)c3ccccc23)C(=O)N([C@@H](C)CO)C[C@H]1C	1	.	.	.	.	.	.
Nc1ccc(-c2nc3ccc(N)cc3o2)cc1	68*	16	2.4	0.1	44	87*	45
COc1cccc(C=NNc2ccc([N+](=O)[O-])cn2)c1OC	-38	.	.	.	.	.	.
O=C(c1ccoc1)N1CCN(c2cc(-c3ccncc3)nc3cc(-c4cccc(Cl)c4)nn23)CC1	19	.	.	.	.	.	.
O=C(/C=C/c1ccc(O)cc1)c1ccccc1	12	.	.	.	4	.	.
Oc1ccccc1N=Nc1nc(-c2ccccc2)c(-c2ccccc2)[nH]1	-1	-88	1.6	1	21	-2	23
CCCn1nc(NC(=O)c2ccco2)c2cc3ccc(C)cc3nc21	-10	.	.	1	-1	-1	7
CCN1C=CC(=C2C(=O)c3ccccc3C2=O)C=C1	91*	-70	0.24	0	96*	98*	96*
CCCCN(C)S(=O)(=O)c1c(C)[nH]c(=O)[nH]c1=O	5	-12	0.9	1.1	5	-8	0
CC(C)(C)OC(=O)[C@H](Cc1ccccc1)NC(=O)c1nc[nH]c1C(=O)N[C@@H](Cc1ccccc1)C(=O)OC(C)(C)C	12	.	.	.	11	.	.
O=C(Nc1ccccn1)c1ccc2ccccc2n1	55*	141*	5.9*	0.2	38	84*	52*
Cc1sc(=NC(=O)c2ccco2)n(C)c1-c1ccccc1	78*	131	5.1*	0.1	76*	91*	74*
COCCNC(=O)C(=O)N/N=C/c1ccccc1C(F)(F)F	-9	12	1.2	1	6	-4	.
O=C(Nc1ccccc1)Nc1cc(OCC(F)(F)F)cc(OCC(F)(F)F)c1	38	-4	0.5	1	23	0	24
CCN(CC)S(=O)(=O)c1cccc(C(=O)Nc2ccccc2C(=O)N2CCOCC2)c1	-9	-10	0.87	1	5	3	-4
SMILES	C8 TRAIL sens	APP 5'UTR act	NF-kB neuron act	FLuc stim CS	PPC-1+TRAIL kill	FLuc inhib CS	PPC1 cytotox
OC[C@@H]1CN(Cc2ccc(Cl)cc2)C[C@H](n2cnc3c(NCc4ccc(F)cc4)ncnc32)O1	-6	.	.	.	.	.	.
O=C(Nc1c(-c2ccc(Cl)cc2)[nH][nH]c1=O)c1ccccc1Cl	-6	.	.	.	.	.	.
O=C(COc1ccc(S(=O)(=O)NC2CCCCC2)cc1)NCC1CCCO1 (stereo not given)	-8	-3	0.96	1.1	9	-6	2
CCCS(=O)(=O)NC(=O)C1(C)CCCN(C(=O)COCc2ccccc2)C1 (stereo not given)	-11	.	.	.	.	.	.
O=C(CCCCn1c(=O)c2ccccc2n(Cc2ccc(F)cc2)c1=O)NCc1ccco1	15	1	1	1	-4	-4	2
C[C@H](CO)N1C[C@H](C)[C@@H](CN(C)S(=O)(=O)c2ccc(-n3cccn3)cc2)OCc2cn(nn2)CCCC1=O	-1	.	.	.	.	.	.
O=C(Nc1nc2ccccc2[nH]1)c1ccccc1	84*	214*	3.2	0.1	62*	88*	60*
O=C1c2ccccc2NC(c2ccc3c(c2)OCCO3)N1c1ccc2c(c1)OCCO2 (stereo not given)	64*	85	4.4*	0.8	42	18	.
O=C(NC1CCCCC1)C1c2ccccc2OCC(=O)N1Cc1ccc2c(c1)OCO2 (stereo not given)	-2	.	.	.	.	.	.
On1onc2c3cc(-c4ccccc4)nc3ccc21	3	-61	2.3	1	24	-5	18
C#CC(=O)N(c1ccc(OC)cc1OC)C(C(=O)NC1CCCC1)c1cccs1 (stereo not given)	93*	-15	0.18	1.1	97*	-6	96*
CCOC(=O)[C@]12CCC=C1N(Cc1ccc(Cl)cc1Cl)C(=O)[C@H](CC(=O)N1CCC(c3ccccc3)CC1)C2	12	.	.	.	.	.	.
CCC(CC)C(=O)N(C)c1c(C)nc2c(OCc3ccc(Cl)cc3Cl)cccn12	5	.	.	.	.	.	.
O=c1ccn([C@@H]2O[C@H](CNCc3ccccc3OCc3ccc(Cl)cc3Cl)[C@@H](O)[C@H]2O)c(=O)[nH]1	-8	.	.	.	.	.	.
COCCNC(=O)C1CCCN(C(=O)COCc2ccccc2)CC1 (stereo not given)	3	.	.	.	.	.	.
COCCSc1ccccc1C(=O)NCc1ccc(S(N)(=O)=O)cc1	4	-12	0.9	1	6	-2	7
CC(C)(C)C1=C(C#N)C(c2cc3c(cc2Br)OCO3)C(C#N)=C(N)O1 (stereo not given)	-7	.	.	1	-10	-2	4
Cc1cc(N2CCCC2)nc2ccccc12	2	0	1.2	1.1	-21	-5	.
N/C(=N\OC(=O)c1ccc(Cl)cc1Cl)c1ccccc1	94*	174*	2.5	0.1	65*	95*	62*
COc1cccc(-c2cnc(C(O)c3ccc(Cl)cc3C)[nH]2)c1 (stereo not given)	-8	.	.	.	.	.	.
c1ccc(-c2nn3c(C4CCCCC4)nnc3s2)nc1	0	-8	1.1	1	-7	-4	.
COc1ccc(/C=N/Nc2nncc3ccccc23)cc1	91*	188*	3.1	0	95*	97*	95*
Cc1cc2nc(-c3ccc(F)cc3)c(Cc3cccc(Cl)c3)n2c(C)c1Br	-4	.	.	.	.	.	.
O=S(=O)(NCCSc1ccccc1)c1ccc(F)cc1	-5	8	1	1	-2	-1	-3
Cc1cccc(/N=C/c2sc3ccccc3c2O)n1	25	.	.	.	-1	.	.
O=C(Cc1ccccc1)Nc1ccc(NC(=O)C2CCCCC2)nc1	7	-27	1	1	.	-3	.
CCc1nc2ccc(C(=O)NCc3ccc4c(c3)OCO4)cn2c1N(CC)Cc1cccc(Br)c1	1	.	.	.	.	.	.
Cc1ccsc1/C=C/c1ccc2cccc(O)c2n1	9	148*	5*	0.8	29	23	.
Cc1cc(-c2ccccc2)nc(N/N=C/c2ccc(N(C)C)cc2)n1	15	.	.	.	.	.	.

Compound activity (PubChem BioAssay)
